Experimental data published in ChEMBL document CHEMBL1150419, “Structure-activity relationships of a peptide inhibitor of the human FcRn:human IgG interaction” (Bioorg Med Chem, 2008).
Bridge positions count the residues as written; N and C are the ends. Peptide text beside a SMILES is read from it.

Tests used:
[1] = biological target: T1, IgG receptor FcRn large subunit p51 (Homo sapiens, UniProt P55899); assay: Binding affinity to human FcRn at pH 7.4 by surface plasmon resonance assay
Summary of the method: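 Soluble human FcRn coupled to the dextran surface of a CM5 chip; peptide dilutions flowed over the chip. Equilibrium response at each dilution plotted against concentration, and Kd fitted with a steady-state affinity model.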

[2] = biological target: T1, IgG receptor FcRn large subunit p51; assay: Inhibition of human IgG binding to soluble human FcRn by ELISA
Summary of the method: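 Biotinylated soluble human FcRn immobilized on neutravidin plates, incubated with hIgG (3 nM, constant) and peptide at varying concentrations for 2 h at 37 °C. After washing, bound hIgG detected with peroxidase-conjugated hIgG-specific Fab fragments.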

[3] = biological target: T1, IgG receptor FcRn large subunit p51; assay: Binding affinity to human FcRn at pH 6 by surface plasmon resonance assay
Summary of the method: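 Soluble human FcRn coupled to the dextran surface of a CM5 chip; peptide dilutions flowed over the chip. The equilibrium response at each dilution was plotted against concentration and fitted to a steady-state affinity model to give Kd.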

T1 sequence (P55899 whole entry): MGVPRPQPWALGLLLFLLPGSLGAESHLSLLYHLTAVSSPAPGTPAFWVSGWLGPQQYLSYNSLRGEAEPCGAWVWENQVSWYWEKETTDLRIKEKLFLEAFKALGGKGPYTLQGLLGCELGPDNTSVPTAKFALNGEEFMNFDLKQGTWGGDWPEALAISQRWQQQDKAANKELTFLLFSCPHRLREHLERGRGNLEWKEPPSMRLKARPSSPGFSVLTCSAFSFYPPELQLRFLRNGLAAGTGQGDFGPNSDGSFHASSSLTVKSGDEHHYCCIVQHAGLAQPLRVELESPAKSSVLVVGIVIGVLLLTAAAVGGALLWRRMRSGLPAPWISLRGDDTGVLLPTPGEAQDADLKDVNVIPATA

SMILES | Kd [1] [µM] | IC50 [2] [µM] | Kd [3] [µM]
CC[C@H](C)[C@@H]1NC(=O)CNC(=O)CNC(=O)[C@H](Cc2ccccc2)NC(=O)[C@H](Cc2cnc[nH]2)NC(=O)CNC(=O)[C@H]([C@@H](C)O)NC(=O)[C@H](C(C)C)NC(=O)[C@@H](NC(=O)CNC(=O)CNC(=O)CN)CSSC[C@@H](C(=O)N[C@@H](CC(N)=O)C(=O)N[C@@H](Cc2ccc(O)cc2)C(=O)N[C@@H](CCC(N)=O)C(=O)O)NC(=O)[C@H](Cc2ccc(O)cc2)NC1=O (H-GGGCVTGHFGGIYCNYQ-OH; disulfide 4-14) | 35 | 33 | 5.2
CC(C)C[C@@H](C(=O)N[C@@H](Cc1ccc(O)cc1)C(=O)N1CCC[C@H]1C(=O)N[C@@H](CS)C(=O)O)N(C)C(=O)CN(C)C(=O)CNC(=O)[C@H](Cc1ccccc1)NC(=O)[C@H](Cc1ccsc1)NC(=O)CNC(=O)[C@@H](NC(=O)[C@@H](NC(=O)[C@H](Cc1ccccc1)NC(=O)[C@@H](N)CCCN=C(N)N)C(C)(C)S)[C@@H](C)O | 3 | 45 | 2
CC(C)C[C@@H](C(=O)N[C@@H](Cc1ccc(O)cc1)C(=O)N1CCC[C@H]1C(=O)N[C@@H](CS)C(=O)O)N(C)C(=O)CN(C)C(=O)CNC(=O)[C@H](Cc1ccccc1)NC(=O)[C@H](CCCCN)NC(=O)CNC(=O)[C@@H](NC(=O)[C@@H](NC(=O)[C@H](Cc1ccccc1)NC(=O)[C@@H](N)CCCN=C(N)N)C(C)(C)S)[C@@H](C)O | 1.1 | 40 | 1.3
CC(C)C[C@@H](C(=O)N[C@@H](Cc1ccc(O)cc1)C(=O)N1CCC[C@H]1C(=O)N[C@@H](CS)C(=O)O)N(C)C(=O)CN(C)C(=O)CNC(=O)[C@H](Cc1ccccc1)NC(=O)[C@H](Cc1cccnc1)NC(=O)CNC(=O)[C@@H](NC(=O)[C@@H](NC(=O)[C@H](Cc1ccccc1)NC(=O)[C@@H](N)CCCNC(=N)N)C(C)(C)S)[C@@H](C)O | 0.26 |  | 0.064
CC[C@H](C)[C@@H]1NC(=O)CNC(=O)[C@H](CC(=O)O)NC(=O)[C@H]([C@@H](C)CC)NC(=O)[C@H](Cc2cnc[nH]2)NC(=O)CNC(=O)[C@H](CCC(=O)O)NC(=O)[C@H]([C@@H](C)CC)NC(=O)[C@@H](NC(=O)[C@H](Cc2ccc(O)cc2)NC(=O)[C@H](CO)NC(=O)[C@@H]2CCCN2)CSSC[C@@H](C(=O)N[C@@H](Cc2ccccc2)C(=O)N[C@@H](CC(N)=O)C(=O)N[C@@H](C)C(=O)O)NC(=O)[C@H](Cc2ccc(O)cc2)NC1=O (H-PSYCIEGHIDGIYCFNA-OH; disulfide 4-14) | 76 | 49 | 8.8
CC(C)C[C@@H](C(=O)N[C@@H](Cc1ccc(O)cc1)C(=O)N1CCC[C@H]1C(=O)N[C@@H](CS)C(=O)O)N(C)C(=O)CN(C)C(=O)CNC(=O)[C@H](Cc1ccccc1)NC(=O)[C@H](CC1CCNCC1)NC(=O)CNC(=O)[C@@H](NC(=O)[C@@H](NC(=O)[C@H](Cc1ccccc1)NC(=O)[C@@H](N)CCCNC(=N)N)C(C)(C)S)[C@@H](C)O | 6.4 | 85 | 5.2
CC(C)C[C@@H]1NC(=O)CNC(=O)CNC(=O)[C@H](Cc2ccccc2)NC(=O)[C@H](Cc2cnc[nH]2)NC(=O)CNC(=O)[C@H]([C@@H](C)O)NC(=O)[C@@H](NC(=O)[C@H](Cc2ccccc2)NC(=O)[C@H](CCCN=C(N)N)NC(=O)[C@@H](N)CCC(N)=O)CSSC[C@@H](C(=O)N[C@@H](CC(N)=O)C(=O)NCC(=O)N2CCC[C@H]2C(=O)O)NC(=O)[C@@H]2CCCN2C(=O)[C@H](Cc2ccc(O)cc2)NC1=O | 45 | 36 | 5.7
C[C@H](NC(=O)CNC(=O)CNC(=O)[C@H](Cc1ccccc1)NC(=O)[C@H](Cc1cnc[nH]1)NC(=O)CNC(=O)[C@@H](NC(=O)[C@H](CS)NC(=O)[C@H](Cc1ccccc1)NC(=O)[C@H](CCCN=C(N)N)NC(=O)[C@@H](N)CCC(N)=O)[C@@H](C)O)C(=O)N[C@@H](Cc1ccc(O)cc1)C(=O)N1CCC[C@H]1C(=O)N[C@@H](CS)C(=O)N[C@@H](CC(N)=O)C(=O)NCC(=O)N1CCC[C@H]1C(=O)O (H-QRFCTGHFGGAYPCNGP-OH) |  | 107 | 26
CC(C)C[C@H](NC(=O)CNC(=O)CNC(=O)[C@H](Cc1ccccc1)NC(=O)[C@H](Cc1cnc[nH]1)NC(=O)CNC(=O)[C@@H](NC(=O)[C@H](CS)NC(=O)[C@H](C)NC(=O)[C@H](CCCN=C(N)N)NC(=O)[C@@H](N)CCC(N)=O)[C@@H](C)O)C(=O)N[C@@H](Cc1ccc(O)cc1)C(=O)N1CCC[C@H]1C(=O)N[C@@H](CS)C(=O)N[C@@H](CC(N)=O)C(=O)NCC(=O)N1CCC[C@H]1C(=O)O (H-QRACTGHFGGLYPCNGP-OH) |  | 95 | 28
CC(C)C[C@@H](C(=O)N[C@@H](Cc1ccc(O)cc1)C(=O)N1CCC[C@H]1C(=O)N[C@@H](CS)C(=O)O)N(C)C(=O)CN(C)C(=O)CNC(=O)[C@H](Cc1ccccc1)NC(=O)[C@H](Cc1ccncc1)NC(=O)CNC(=O)[C@@H](NC(=O)[C@@H](NC(=O)[C@H](Cc1ccccc1)NC(=O)[C@@H](N)CCCNC(=N)N)C(C)(C)S)[C@@H](C)O | 0.28 | 1.3 | 0.067
CC(C)C[C@H](NC(=O)CNC(=O)CNC(=O)[C@H](Cc1ccccc1)NC(=O)[C@H](Cc1cnc[nH]1)NC(=O)[C@H](C)NC(=O)[C@@H](NC(=O)[C@H](CS)NC(=O)[C@H](Cc1ccccc1)NC(=O)[C@H](CCCNC(=N)N)NC(=O)[C@@H](N)CCC(N)=O)[C@@H](C)O)C(=O)N[C@@H](Cc1ccc(O)cc1)C(=O)N1CCC[C@H]1C(=O)N[C@@H](CS)C(=O)N[C@@H](CC(N)=O)C(=O)NCC(=O)N1CCC[C@H]1C(=O)O |  | > 125 | > 250
CC(C)C[C@@H](C(=O)N[C@@H](Cc1ccc(O)cc1)C(=O)N1CCC[C@H]1C(=O)N[C@@H](CS)C(=O)O)N(C)C(=O)CN(C)C(=O)CNC(=O)[C@H](Cc1ccccc1)NC(=O)[C@H](C)NC(=O)CNC(=O)[C@@H](NC(=O)[C@@H](NC(=O)[C@H](Cc1ccccc1)NC(=O)[C@@H](N)CCCNC(=N)N)C(C)(C)S)[C@@H](C)O |  | > 100 | 9.9
CC(C)C[C@H](NC(=O)CNC(=O)C(C)(C)NC(=O)[C@H](Cc1ccccc1)NC(=O)[C@H](Cc1cnc[nH]1)NC(=O)CNC(=O)[C@@H](NC(=O)[C@@H](NC(=O)[C@H](Cc1ccccc1)NC(=O)[C@H](CCCNC(=N)N)NC(=O)[C@@H](N)CCC(N)=O)C(C)(C)S)[C@@H](C)O)C(=O)N[C@@H](Cc1ccc(O)cc1)C(=O)N1CCC[C@H]1C(=O)N[C@@H](CS)C(=O)N[C@@H](CC(N)=O)C(=O)NCC(=O)N1CCC[C@H]1C(=O)O |  | 17 | 5.2
CC(C)C[C@H](NC(=O)CNC(=O)CNC(=O)[C@H](Cc1cccc(Cl)c1)NC(=O)[C@H](Cc1cnc[nH]1)NC(=O)CNC(=O)[C@@H](NC(=O)[C@@H](NC(=O)[C@H](Cc1ccccc1)NC(=O)[C@H](CCCNC(=N)N)NC(=O)[C@@H](N)CCC(N)=O)C(C)(C)S)[C@@H](C)O)C(=O)N[C@@H](Cc1ccc(O)cc1)C(=O)N1CCC[C@H]1C(=O)N[C@@H](CS)C(=O)O |  | 3.7 | 230

Other lines, results leading:

Kd [1] [µM] | IC50 [2] [µM] | Kd [3] [µM] | SMILES
1.2 | 12 | 1.3 | CC(C)C[C@@H](C(=O)N[C@@H](Cc1ccc(O)cc1)C(=O)N1CCC[C@H]1C(=O)N[C@@H](CS)C(=O)O)N(C)C(=O)CN(C)C(=O)CNC(=O)[C@H](Cc1ccccc1)NC(=O)[C@H](CCCN)NC(=O)CNC(=O)[C@@H](NC(=O)[C@@H](NC(=O)[C@H](Cc1ccccc1)NC(=O)[C@@H](N)CCCNC(=N)N)C(C)(C)S)[C@@H](C)O
0.5 | 5.5 | 0.5 | CC(C)C[C@@H](C(=O)N[C@@H](Cc1ccc(O)cc1)C(=O)N1CCC[C@H]1C(=O)N[C@@H](CS)C(=O)O)N(C)C(=O)CN(C)C(=O)CNC(=O)[C@H](Cc1ccccc1)NC(=O)[C@H](CCCNC(=N)N)NC(=O)CNC(=O)[C@@H](NC(=O)[C@@H](NC(=O)[C@H](Cc1ccccc1)NC(=O)[C@@H](N)CCCNC(=N)N)C(C)(C)S)[C@@H](C)O
0.073 |  | 0.074 | CC(C)C[C@@H](C(=O)N[C@@H](Cc1ccc(O)cc1)C(=O)N1CCC[C@H]1C(=O)N[C@@H](CS)C(=O)O)N(C)C(=O)CN(C)C(=O)CNC(=O)[C@H](Cc1ccccc1)NC(=O)[C@H](Cc1ccc(N=C(N)N)cc1)NC(=O)CNC(=O)[C@@H](NC(=O)[C@@H](NC(=O)[C@H](Cc1ccccc1)NC(=O)[C@@H](N)CCCN=C(N)N)C(C)(C)S)[C@@H](C)O
 | > 125 | > 250 | CC(C)C[C@H](NC(=O)CNC(=O)CNC(=O)[C@H](Cc1ccccc1)NC(=O)[C@H](Cc1cnc[nH]1)NC(=O)CNC(=O)[C@@H](NC(=O)[C@H](CS)NC(=O)[C@H](Cc1ccccc1)NC(=O)[C@H](CCCNC(=N)N)NC(=O)[C@@H](N)CCC(N)=O)[C@@H](C)O)C(=O)N[C@@H](C)C(=O)N1CCC[C@H]1C(=O)N[C@@H](CS)C(=O)N[C@@H](CC(N)=O)C(=O)NCC(=O)N1CCC[C@H]1C(=O)O (H-QRFCTGHFGGLAPCNGP-OH)
1.1 | 4.6 |  | CC(C)C[C@@H](C(=O)N[C@@H](Cc1ccc(O)cc1)C(=O)N1CCC[C@H]1C(=O)N[C@@H](CS)C(=O)O)N(C)C(=O)CN(C)C(=O)CNC(=O)[C@H](Cc1ccccc1)NC(=O)[C@H](Cc1ccc(N)cc1)NC(=O)CNC(=O)[C@@H](NC(=O)[C@@H](NC(=O)[C@H](Cc1ccccc1)NC(=O)[C@@H](N)CCCNC(=N)N)C(C)(C)S)[C@@H](C)O
 | 16 | 230 | CC(C)C[C@@H](C(=O)N[C@@H](Cc1ccc(O)cc1)C(=O)N1CCC[C@H]1C(=O)N[C@@H](CS)C(=O)O)N(C)C(=O)CN(C)C(=O)CNC(=O)[C@H](CCc1ccccc1)NC(=O)[C@H](Cc1cnc[nH]1)NC(=O)CNC(=O)[C@@H](NC(=O)[C@@H](NC(=O)[C@H](Cc1ccccc1)NC(=O)[C@H](CCCNC(=N)N)NC(=O)[C@@H](N)CCC(N)=O)C(C)(C)S)[C@@H](C)O
